Activity calls are given as the source filed them. No cut-off for these calls is given here. Starred links: 1 amine or outer side, 2 acyl side, 3 side chain; linkers in the order of their positions; H or OH if unused. Positions of bridges follow the written chain, without caps; N, C: chain ends. Non-standard residues stand in square brackets, D forms with d. Residues, ends and D or L forms follow the SMILES beside them. Chains are numbered I, II in the order given. Actinocin(1to9) = Cc1c2oc3c(C)ccc(C(=O)[*:2])c3nc-2c(C(=O)[*:1])c(N)c1=O; NMeV = CN[C@H](C(=O)O)C(C)C; Sar = CNCC(=O)O
Legend:
[1] = test system: HeLa; experiment: Antiproliferative activity against human HeLa cells assessed as cell viability measured after 4 days by MTT assay; type: functional, cell-based; conditions: 96 h
Outline: (§1)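 Solid-tumor cells (own media, 10% FCS) were seeded at 5 × 10⁴ cells/mL, allowed 16 h to adhere, then dosed and read by MTT 4 days later. IC50 was derived by linear regression of growth as % of untreated controls.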

[2] = test system: SK-MEL-28; experiment: Antiproliferative activity against human SKMEL-28 cells assessed as cell viability measured after 4 days by MTT assay; type: functional, cell-based; conditions: SK-MEL-28, 96 h
Outline: as §1, with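 “Leukemia/lymphoma cells (RPMI 1640, 10% FCS) resuspended at 1 × 10⁵ cells/mL with serial drug dilutions and read by MTT after 96 h at 37 °C. Solid-tumor” for “Solid-tumor”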

[3] = test system: G-361; experiment: Antiproliferative activity against human G-361 cells assessed as cell viability measured after 4 days by MTT assay; type: functional, cell-based; conditions: G-361, 96 h
Outline: as §1, with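 “Leukemia/lymphoma cells (RPMI 1640, 10% FCS) resuspended at 1 × 10⁵ cells/mL with serial drug dilutions and read by MTT after 96 h at 37 °C. Solid-tumor” for “Solid-tumor”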

[4] = test system: CCRF-CEM; experiment: Antiproliferative activity against human CCRF-CEM cells assessed as cell viability measured after 4 days by MTT assay; type: functional, cell-based; conditions: 96 h
Outline: as §1, with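 “Leukemia/lymphoma cells (RPMI 1640, 10% FCS) resuspended at 1 × 10⁵ cells/mL with serial drug dilutions and read by MTT after 96 h at 37 °C. Solid-tumor” for “Solid-tumor”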

[5] = test system: CCRF-SB; experiment: Antiproliferative activity against human CCRF-SB cells assessed as cell viability measured after 4 days by MTT assay; type: functional, cell-based; conditions: 96 h
Outline: as §1, with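 “Leukemia/lymphoma cells (RPMI 1640, 10% FCS) resuspended at 1 × 10⁵ cells/mL with serial drug dilutions and read by MTT after 96 h at 37 °C. Solid-tumor” for “Solid-tumor”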

[6] = test system: MT4; experiment: Antiproliferative activity against human MT-4 cells assessed as cell viability measured after 4 days by MTT assay; type: functional, cell-based; conditions: MT4, 96 h
Outline: as §1, with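 “Leukemia/lymphoma cells (RPMI 1640, 10% FCS) resuspended at 1 × 10⁵ cells/mL with serial drug dilutions and read by MTT after 96 h at 37 °C. Solid-tumor” for “Solid-tumor”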

[7] = test system: HT-29; experiment: Antiproliferative activity against human HT-29 cells assessed as cell viability measured after 4 days by MTT assay; type: functional, cell-based; conditions: HT-29, 96 h
Outline: as §1, with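 “Leukemia/lymphoma cells (RPMI 1640, 10% FCS) resuspended at 1 × 10⁵ cells/mL with serial drug dilutions and read by MTT after 96 h at 37 °C. Solid-tumor” for “Solid-tumor”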

[8] = test system: MCF7; experiment: Antiproliferative activity against human MCF7 cells assessed as cell viability measured after 4 days by MTT assay; type: functional, cell-based; conditions: MCF7, 96 h
Outline: as §1, with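 “Leukemia/lymphoma cells (RPMI 1640, 10% FCS) resuspended at 1 × 10⁵ cells/mL with serial drug dilutions and read by MTT after 96 h at 37 °C. Solid-tumor” for “Solid-tumor”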

[9] = test system: ACHN; experiment: Antiproliferative activity against human ACHN cells assessed as cell viability measured after 4 days by MTT assay; type: functional, cell-based; conditions: 96 h
Outline: as §1, with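 “Leukemia/lymphoma cells (RPMI 1640, 10% FCS) resuspended at 1 × 10⁵ cells/mL with serial drug dilutions and read by MTT after 96 h at 37 °C. Solid-tumor” for “Solid-tumor”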

[10] = test system: Calf thymus DNA; experiment: Binding affinity to calf thymus DNA assessed as lamda max by UV-vis spectroscopy; type: nucleic-acid assay; conditions: Bos taurus
Outline: (§2)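 ctDNA held at 0.2 mM in phosphate buffer pH 7 and titrated with drug from […]. UV-vis spectra recorded in a 1 cm quartz cuvette. Binding constant was taken by the mole-ratio method from optical density changes at 260 nm, using a double reciprocal plot.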

[11] = test system: Calf thymus DNA; experiment: Binding affinity to calf thymus DNA assessed as isosbestic point by UV-vis spectroscopy; type: nucleic-acid assay; conditions: Bos taurus; outline: as §2
[12] = test system: Calf thymus DNA; experiment: Binding affinity to calf thymus DNA assessed as red shift by UV-vis spectroscopy; type: nucleic-acid assay; set-up: unit not given here; conditions: Bos taurus; outline: as §2
[13] = test system: DNA; experiment: Binding affinity at Escherichia coli pBR322 DNA assessed as unwinding of supercoiled DNA at 10 uM incubated for 10 mins in presence of human topoisomerase 1 by agarose gel based electrophoresis; type: nucleic-acid assay
Outline: (§3)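 Intercalation assay with relaxed pBR322 (300 ng) and 2 units human Topo I in 50 mM Tris-HCl pH 7.5, 2.5 mM MgCl₂, 0.5 mM DTT and 50 µg/mL BSA, run 10 min at 37 °C. Stopped by phenol/chloroform/isoamyl alcohol extraction. Products run on 1.2% agarose in TAE, 2 V/cm for 15 h, then EtBr-stained. EtBr served as control; three independent experiments.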

[14] = test system: DNA; experiment: Binding affinity at Escherichia coli pBR322 DNA assessed as unwinding of supercoiled DNA at 0.1 uM incubated for 10 mins in presence of human topoisomerase 1 by agarose gel based electrophoresis; type: nucleic-acid assay; outline: as §3
[15] = target: DNA topoisomerase 2-alpha (Homo sapiens) (UniProt P11388); experiment: Inhibition of human topoisomerase 2alpha mediated pBR322 DNA relaxation at 1 uM by agarose gel electrophoresis relative to control
[16] = target: DNA topoisomerase 2-alpha (Homo sapiens) (UniProt P11388); experiment: Inhibition of human topoisomerase 2alpha mediated pBR322 DNA relaxation at 2 uM by agarose gel electrophoresis relative to control
[17] = target: DNA topoisomerase 2-alpha (Homo sapiens) (UniProt P11388); experiment: Poison activity at human topo2alpha assessed as induction of accumulation of topo-2/DNA cleavage complex formation at 1 to 5 uM using […] plasmid incubated for 10 mins by agarose gel electrophoresis; conditions: dose 1-5 µM
Outline: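 Supercoiled pBR322 incubated with purified Topo IIα and drug for 10 min at 30 °C. Stopped with 0.35% SDS plus 0.3 mg/mL proteinase K (final), then 1 h at 56 °C. Products run on 1.2% agarose gels containing EtBr. Linear DNA quantified by gel densitometry; averages of three independent experiments.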

[18] = test system: Calf thymus DNA; experiment: Binding affinity to calf thymus DNA assessed as hypochromism by UV-vis spectroscopy; conditions: Bos taurus

Chain of DNA topoisomerase 2-alpha (Homo sapiens) (P11388 whole entry): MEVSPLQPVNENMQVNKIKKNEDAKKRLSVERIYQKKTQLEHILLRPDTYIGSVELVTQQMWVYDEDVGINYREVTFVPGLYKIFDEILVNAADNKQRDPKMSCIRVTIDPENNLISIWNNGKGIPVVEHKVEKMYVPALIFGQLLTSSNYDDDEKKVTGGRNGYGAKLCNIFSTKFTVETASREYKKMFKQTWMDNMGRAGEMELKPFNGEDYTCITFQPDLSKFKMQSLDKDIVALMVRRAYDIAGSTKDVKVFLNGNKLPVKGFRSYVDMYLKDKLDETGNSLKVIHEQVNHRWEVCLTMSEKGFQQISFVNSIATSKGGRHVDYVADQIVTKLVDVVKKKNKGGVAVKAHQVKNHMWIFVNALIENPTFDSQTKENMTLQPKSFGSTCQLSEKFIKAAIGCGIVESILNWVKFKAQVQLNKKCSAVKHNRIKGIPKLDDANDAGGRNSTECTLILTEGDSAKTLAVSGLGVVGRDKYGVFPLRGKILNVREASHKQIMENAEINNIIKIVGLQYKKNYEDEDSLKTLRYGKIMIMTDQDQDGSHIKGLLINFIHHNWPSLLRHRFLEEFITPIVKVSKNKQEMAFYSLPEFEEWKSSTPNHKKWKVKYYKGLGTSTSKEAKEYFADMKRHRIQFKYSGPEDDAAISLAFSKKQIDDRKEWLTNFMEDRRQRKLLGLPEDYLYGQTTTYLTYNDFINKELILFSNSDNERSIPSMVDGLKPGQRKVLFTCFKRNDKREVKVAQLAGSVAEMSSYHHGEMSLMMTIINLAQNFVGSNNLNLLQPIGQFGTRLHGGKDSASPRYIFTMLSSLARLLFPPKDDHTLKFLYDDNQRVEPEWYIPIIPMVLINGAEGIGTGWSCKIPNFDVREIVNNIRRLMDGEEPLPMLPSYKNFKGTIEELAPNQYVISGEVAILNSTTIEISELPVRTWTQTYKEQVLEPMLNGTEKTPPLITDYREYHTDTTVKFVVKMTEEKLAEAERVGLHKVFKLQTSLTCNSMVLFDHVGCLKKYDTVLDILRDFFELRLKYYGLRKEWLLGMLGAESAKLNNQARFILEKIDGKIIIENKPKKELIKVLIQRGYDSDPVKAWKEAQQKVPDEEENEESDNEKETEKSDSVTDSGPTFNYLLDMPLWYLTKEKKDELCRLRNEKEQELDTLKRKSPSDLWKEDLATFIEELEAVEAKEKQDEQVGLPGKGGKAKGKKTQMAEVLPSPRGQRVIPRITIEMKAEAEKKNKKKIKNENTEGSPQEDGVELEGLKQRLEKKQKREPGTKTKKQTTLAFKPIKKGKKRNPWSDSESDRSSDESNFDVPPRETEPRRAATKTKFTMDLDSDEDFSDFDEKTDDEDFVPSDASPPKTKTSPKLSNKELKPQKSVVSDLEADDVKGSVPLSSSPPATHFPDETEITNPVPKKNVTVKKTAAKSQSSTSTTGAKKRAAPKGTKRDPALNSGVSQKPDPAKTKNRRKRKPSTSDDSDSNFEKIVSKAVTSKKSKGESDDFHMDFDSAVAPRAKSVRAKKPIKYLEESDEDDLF

Structure (SMILES) | IC50 [1] [nM] | IC50 [2] [nM] | IC50 [3] [nM] | IC50 [4] [nM] | IC50 [5] [nM] | IC50 [6] [nM] | IC50 [7] [nM] | IC50 [8] [nM] | IC50 [9] [nM] | Activity [10] | Activity [11] [nm] | Activity [12] | Activity [13] | Activity [14] | inhibition [15] [%] | inhibition [16] [%] | Activity [17] | Activity [18]
COc1cc([C@@H]2c3cc4c(cc3[C@@H](O[C@@H]3O[C@@H]5CO[C@@H](C)O[C@H]5[C@H](O)[C@H]3O)[C@H]3COC(=O)[C@H]23)OCO4)cc(OC)c1O [ETOPOSIDE] | 3000 | 1100 | 2300 |  |  |  |  |  |  |  |  |  |  |  |  |  |  | 
NCCCC[C@H](NC(=O)c1ccc2nc3c4cccnc4c(=O)cc-3oc2c1)C(=O)O | 5 | 2 | 1 | 20 | 20 | 10 | 3 | 7 | 8 | 443 | 395 | 447 | Active | Active | 50 | 100 | Active | 28
COc1cccc2c1C(=O)c1c(O)c3c(c(O)c1C2=O)C[C@@](O)(C(=O)CO)C[C@@H]3O[C@H]1C[C@H](N)[C@H](O)[C@H](C)O1 [DOXORUBICIN] |  |  |  | 20 |  |  |  |  |  |  |  |  |  |  |  |  |  | 
NCCCC[C@H](NC(=O)c1ccc2oc3cc(=O)c4cccnc4c-3nc2c1)C(=O)O | 100 | 210 | 50 | 160 | 160 | 200 | 200 | 100 | 80 | 445 | 280 | 447 |  |  |  |  |  | 19%
Cc1c2oc3c(C)ccc(C(=O)N[C@@H]4C(=O)N[C@H](C(C)C)C(=O)N5CCC[C@H]5C(=O)N(C)CC(=O)N(C)[C@@H](C(C)C)C(=O)O[C@@H]4C)c3nc-2c(C(=O)N[C@@H]2C(=O)N[C@H](C(C)C)C(=O)N3CCC[C@H]3C(=O)N(C)CC(=O)N(C)[C@@H](C(C)C)C(=O)O[C@@H]2C)c(N)c1=O [DACTINOMYCIN] (I: T[dV]P[Sar][NMeV] / II: T[dV]P[Sar][NMeV]; ester I:1-I:C, II:1-II:C; linker I:N-II:N via Actinocin(1to9)) |  |  | 6 |  |  |  |  |  |  |  |  |  |  |  |  |  |  | 
N[C@@H](CCCCNC(=O)c1ccc2nc3c4ncccc4c(=O)cc-3oc2c1)C(=O)O | 100 | 80 | 90 | 150 | 160 | 200 | 100 | 120 | 70 | 459 | 320 | 461 |  |  |  |  |  | 17%

Source: ChEMBL document CHEMBL4706487, “Antitumor agents 7. Synthesis, antiproliferative activity and molecular modeling of new l-lysine-conjugated pyridophenoxazinones as potent DNA-binding ligands and topoisomerase IIα inhibitors” (Eur J Med Chem, 2020)
